From PubChem
Env fusion inh – inhibitors of HIV-1 Env-driven cell-cell fusion, primary screen, HeLa-JRFL effector, CEM21 target cells, luciferase | inhibition, % at 12.3 µM | hit rate 1.1% among 360,000 | AID 651610, 2012;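 active = mean replicate inhibition score of at least 50 and every replicate individually at or above 50; inconclusive = only one of the two criteria met; inactive = mean below 50 and not all replicates reaching 50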
MLL AF4-AF9 inh – inhibitors of AF4 peptide binding to AF9, primary screen, biochemical, AlphaScreen, biotin-AF4 peptide, FLAG-AF9, single point; hit rate 0.47% among 350,000; inhibition, % at 10 µM;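 active = every replicate reaching a set inhibition limit, whatever the replicate mean, cut at about 25% in these data; inconclusive = mean inhibition reaches that limit but some replicates miss it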
Target sequence (P42568 whole entry, looked up): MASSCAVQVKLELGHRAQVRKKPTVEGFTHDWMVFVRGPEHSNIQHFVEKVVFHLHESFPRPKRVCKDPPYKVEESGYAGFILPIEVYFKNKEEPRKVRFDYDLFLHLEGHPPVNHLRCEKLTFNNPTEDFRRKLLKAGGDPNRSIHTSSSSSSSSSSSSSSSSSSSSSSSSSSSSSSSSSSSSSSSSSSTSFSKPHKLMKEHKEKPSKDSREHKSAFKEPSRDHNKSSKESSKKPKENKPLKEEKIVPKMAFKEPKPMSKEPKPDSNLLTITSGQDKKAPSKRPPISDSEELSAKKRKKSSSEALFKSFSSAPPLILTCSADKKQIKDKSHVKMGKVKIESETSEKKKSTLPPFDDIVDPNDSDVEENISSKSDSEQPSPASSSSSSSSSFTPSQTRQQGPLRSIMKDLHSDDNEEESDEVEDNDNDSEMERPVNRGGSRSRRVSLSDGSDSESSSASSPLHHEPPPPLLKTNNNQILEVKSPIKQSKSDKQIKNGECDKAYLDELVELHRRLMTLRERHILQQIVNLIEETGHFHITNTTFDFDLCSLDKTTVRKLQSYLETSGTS
EWS-Fli inh – EWS/Fli-driven NR0B1 reporter inhibitors, primary screen, A673 cells, NR0B1 luciferase, luminescence, MLPCN library | hit rate 0.67% among 350,000 | viability-normalised | inhibition, % at 12.6 µM;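 active = mean inhibition of at least 50% after viability correction, with every replicate also passing that limit; inconclusive = mean reaches 50% but only one of two replicates passes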;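 also: firefly luciferase signal divided by Alamar Blue viability fluorescence both relative to DMSO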
PAX8 inh HTS – inhibitors of PAX8-driven TPO luciferase reporter, primary screen, RMG-I cells, single concentration | SteadyGlo, 24 h | inhibition, % at 12.6 µM | AID 652154, 2013 | hit rate 1.2% among 360,000;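 active = mean replicate inhibition at least 60% with every replicate also reaching 60%; inconclusive = only one of the two criteria is met; inactive = mean below 60% and not all replicates reaching 60%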;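 also: luciferase light reporting Pax8 driven TPO promoter activity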
FN deposit inh – inhibitors of fibronectin matrix deposition, primary screen, AH1F cells, Alexa488-fibronectin fluorescence, plate reader; AH1F fibroblasts, overnight; inhibition, % at 12.6 µM; hit rate 0.086% among 350,000;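 active = mean inhibition across replicates of 30% or more, regardless of how many single replicates reach that level; inconclusive = mean under 30% yet at least half of replicates reach 30%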
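material = AH1F fibroblast monolayer depositing Alexa488-labelled fibronectin into matrix | amount = 10000 AH1F cells/well | buffer or medium = DMEM plus 2% serum, read in PBS | incubation = 1 h cell adhesion before compound, then overnight fibronectin incubation | detection = fluorescence at 485 nm excitation, 525 nm emission | evaluation = percent inhibition as loss of matrix-bound fibronectin fluorescence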
Glyco luc inh – increase of ERlucT glycosylation luciferase signal, primary screen, N-linked glycosylation inhibitor project, D54 ERlucT cells, luminescence, set 2; D54 ERlucT glycosylation luciferase reporter, 24 h; percent of 100 nM tunicamycin response; reporter increase, % at 12.5 µM; hit rate 0.23% among 360,000;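 active = mean luciferase reporter signal, scaled so untreated is 0 and the glycosylation-blocking control 100, at or above a set limit in every replicate; inconclusive = mean reaches the limit but not every replicate does; inactive = mean below the limit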;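 also: luciferase carries N-glycosylation sites so blocking glycosylation raises the light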
Large screens that a line does not name were inactive. Compounds with a hit are over-represented: about 2.5% of the library has one in this group of screens.

CCOc1ccc(OCCSc2ccc(S(=O)(=O)N3CCN(C)CC3)cn2)cc1	MLL AF4-AF9 inh 27 (no result: Env fusion inh)
C[C@@H]1CN([C@@H](C)CO)C(=O)c2cc(NC(=O)C3CC3)ccc2O[C@H]1CN(C)S(=O)(=O)c1cn(C)cn1	none (no result: Env fusion inh, PAX8 inh HTS, FN deposit inh, Glyco luc inh)
CC1C(=O)N(Cc2cn(CCC3OCCCO3)nn2)CCS(=O)(=O)N1Cc1ccc(-c2ccc(Cl)c(Cl)c2)cc1 (stereo not given)	Env fusion inh 64
Cc1cc(OC(=O)c2ccccc2Cl)c([N+](=O)[O-])c(=O)[nH]1	none
CCCC(=O)Nc1ccc2c(c1)C(=O)N(C)[C@@H]1CC[C@@H](CC(=O)NCCc3ccccc3)O[C@H]1CO2	none (no result: Env fusion inh, Glyco luc inh)
CC(=O)N1CCN(c2ccc(NCc3ccc(C)s3)cc2)CC1	MLL AF4-AF9 inh 27 (no result: Env fusion inh)
CCCC(=O)NC(c1cccc([N+](=O)[O-])c1)c1ccc2cccnc2c1O (stereo not given)	Env fusion inh 92.0, MLL AF4-AF9 inh 34.0, PAX8 inh HTS 77.8
Cc1ccc(S(=O)(=O)Nc2ccc3c(c2)C(=O)N([C@@H](C)CO)C[C@@H](C)[C@H](CN(C)CC2CC2)OCCCC[C@H](C)O3)cc1	none (no result: Glyco luc inh)
CCCC(=O)NC(c1ccc(N(C)C)cc1)c1c(O)ccc2ccccc12 (stereo not given)	none (no result: MLL AF4-AF9 inh, EWS-Fli inh)
CO[C@H]1CN(C)C(=O)c2ccc(NC(=O)C3CCCC3)cc2OC[C@@H](C)N(CCC(F)(F)F)C[C@H]1C	MLL AF4-AF9 inh 28 (no result: PAX8 inh HTS, Glyco luc inh)
COc1ccc(CN2CCC(C)(Oc3ccc4c(c3)OCO4)C2)c2ccccc12 (stereo not given)	Env fusion inh 70
Fc1ccc(NC(=S)NNc2ncc(C(F)(F)F)cc2Cl)c(F)c1	Env fusion inh 70, PAX8 inh HTS 85 (no result: FN deposit inh)
C[C@H](CO)N1C[C@H](C)[C@@H](CN(C)Cc2ccc(-c3ccccc3)cc2)Oc2ccc(NC(=O)C3CCCCC3)cc2CC1=O	none (no result: FN deposit inh, Glyco luc inh)
C[C@H](CO)N1C[C@H](C)[C@@H](CN(C)Cc2ccc(-c3ccccc3)cc2)Oc2ccc(NC(=O)Nc3ccc(C(F)(F)F)cc3)cc2CC1=O	PAX8 inh HTS 68 (no result: FN deposit inh, Glyco luc inh)
C=CCn1c(SCC(=O)Nc2ccccc2OC)nc2c([nH]c3ccccc32)c1=O	Env fusion inh 63.1 (no result: EWS-Fli inh, FN deposit inh, Glyco luc inh)
Cc1c(/C=N/Nc2nc3ccccc3[nH]2)c2ccccc2n1C	MLL AF4-AF9 inh 25
CC=Cc1ccc2n(c1=O)C[C@H]1[C@H](CO)[C@@H](C(=O)NCCc3cn(C)cn3)[C@@H]2N1C(=O)C1CCCC1 (mixture of isomers)	none (no result: Env fusion inh, FN deposit inh, Glyco luc inh)
COCc1cc(C)nc2sc(C(=O)NN)c(-n3cccc3)c12	PAX8 inh HTS 61.3 (no result: FN deposit inh)
Cc1cccc(S(=O)(=O)N(C)C[C@H]2OCc3ccccc3-c3c(n(C)c4ccccc34)C(=O)N([C@H](C)CO)C[C@@H]2C)c1	none (no result: Env fusion inh, PAX8 inh HTS, Glyco luc inh)
O=C1c2cccnc2C(Nc2ccc(S(=O)(=O)N3CCCCC3)cc2)N1Cc1ccccc1 (stereo not given)	Env fusion inh 84 (no result: MLL AF4-AF9 inh, EWS-Fli inh, PAX8 inh HTS, FN deposit inh)
COc1cc(N2C(=O)C=CC2=O)c(OC)cc1Cl	PAX8 inh HTS 110, FN deposit inh 35
O=c1cc(-c2ccccc2)oc2cc(O)c(O)c(O)c12	none (no result: Env fusion inh, PAX8 inh HTS, FN deposit inh)
CN1C(=O)c2cc(NC(=O)C3CCCC3)ccc2OC[C@@H]2O[C@H](CC(=O)O)CC[C@@H]21	none (no result: Env fusion inh, Glyco luc inh)
CCCNC(=O)C[C@H]1C[C@@H]2c3cc(NS(=O)(=O)c4ccc(F)cc4)ccc3O[C@@H]2[C@@H](CO)O1	none (no result: Glyco luc inh)
O=C(NC1CCCC1)N1CC2(C1)[C@@H](c1ccccc1)[C@@H](CO)N2CC1CCCC1	none (no result: Glyco luc inh)
CCCNC(=O)N1CC2(CN(C(=O)COC)C2)c2c(n(C)c3cc(OC)ccc23)[C@@H]1CO	none (no result: Env fusion inh, PAX8 inh HTS, FN deposit inh, Glyco luc inh)
FC(F)(F)c1nnc2c(Sc3ccccn3)nc3ccccc3n12	PAX8 inh HTS 114 (no result: MLL AF4-AF9 inh, EWS-Fli inh)
CCC(C)(C)NC(=O)C(NS(=O)(=O)c1cccs1)c1ccccc1 (stereo not given)	Env fusion inh 71
O=C(NCC[C@H]1CC[C@@H](NS(=O)(=O)c2ccc(Cl)cc2)[C@H](CO)O1)c1ccccc1F	none (no result: FN deposit inh, Glyco luc inh)
COc1ccc(-c2sc(Nc3ccccc3)n[n+]2-c2ccc(F)cc2)cc1Br	none
C[C@H]1CN([C@@H](C)CO)C(=O)c2c(c3ccccc3n2C)-c2ccccc2CO[C@H]1CN(C)S(=O)(=O)c1cccc(C#N)c1	none (no result: Env fusion inh, MLL AF4-AF9 inh, EWS-Fli inh, PAX8 inh HTS, Glyco luc inh)
O=[N+]([O-])c1cnc(Sc2ccncn2)s1	EWS-Fli inh inconclusive, PAX8 inh HTS 120
CC(=O)n1cc(CO)c2ccccc21	none (no result: Env fusion inh, PAX8 inh HTS, FN deposit inh)
O=C(CSc1ccc(-c2ccco2)nn1)NCc1ccccc1	PAX8 inh HTS 63 (no result: Env fusion inh)
C[C@@H]1CCCCO[C@H](CN(C)CC2CC2)[C@H](C)CN([C@@H](C)CO)C(=O)c2cc(NC(=O)Nc3ccc(C(F)(F)F)cc3)ccc2O1	EWS-Fli inh 76 (no result: MLL AF4-AF9 inh, FN deposit inh, Glyco luc inh)
Cn1cc(/C=C/c2cc[n+](C)cc2)c2cc(F)ccc21	none (no result: Env fusion inh, MLL AF4-AF9 inh, EWS-Fli inh, PAX8 inh HTS, FN deposit inh)
